Source: ChEMBL document CHEMBL1130181, “Importance of the C-1 substituent in classical cannabinoids to CB2 receptor selectivity: synthesis and characterization of a series of O,2-propano-delta 8-tetrahydrocannabinol analogs” (J Med Chem, 1997)

Key:
Mus musculus [1] = organism: Mus musculus; assay: Inhibition of electrically-evoked contractions of mouse vas deferens; format: functional
How it was run: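 Mouse isolated vas deferens; response is drug-induced inhibition of electrically evoked contractions. Drugs mixed with 2 parts Tween 80 by weight and dispersed in 0.9% saline. EC50 with 95% confidence limits from nonlinear regression of log concentration–response curves.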

Mus musculus [2] = organism: Mus musculus; assay: Dissociation constant of SR-141716A determined in the presence using mouse vas deferens.; format: functional
How it was run: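 Mouse isolated vas deferens, electrically evoked contractions; agonist concentration–response curves run with SR-141716A at 31.62 nM or with Tween 80 vehicle. Kd from (x−1)=B/Kd, where x is the dose ratio. Dose ratios and 95% confidence limits by symmetrical (2+2) dose parallel line assay, using agonist concentration pairs on the steepest part of each curve.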

Mus musculus [3] = assay: Rectal temperature in the mouse model, following intravenous administration (30 mg/kg), in the tail vein.; format: functional
How it was run: (§1)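 Mice dosed by tail-vein iv injection in 1:1:18 emulphor:ethanol:saline, 0.1 mL/10 g body weight. Tetrad scored for spontaneous activity, tail-flick antinociception, rectal temperature and ring immobility. Values reported as ED50 ± SE from ALLFIT analysis, or as percent effect (temperature change for RT) at the stated dose (mg/kg).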

[4] = biological target: Cannabinoid receptor (Homo sapiens) (UniProt P34972+P21554); assay: Ratio of binding affinities in cannabinoid CB1 receptor against cannabinoid CB2 receptor; format: protein assay
How it was run: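 Ratio of Ki values. CB1 Ki from displacement of 1 nM [3H]CP-55,940 in whole-brain P2 membranes. CB2 Ki from the same radioligand on CHO cells expressing cloned human CB2. Both Ki values from […].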

Cannabinoid receptor 1 = Cannabinoid receptor 1 (Rattus norvegicus, UniProt P20272); assay: Binding affinity for cannabinoid receptor 1.
Mus musculus [5] = assay: Rectal temperature in the mouse model, following intravenous administration of the compound, in the tail vein.at the dose (100 mg/kg); format: functional; how it was run: as §1
Mus musculus [6] = assay: Rectal temperature in the mouse model, following intravenous administration of the compound(60 mg/kg), in the tail vein.; format: functional; how it was run: as §1

Chain of Cannabinoid receptor (Homo sapiens) (P21554 whole entry, looked up): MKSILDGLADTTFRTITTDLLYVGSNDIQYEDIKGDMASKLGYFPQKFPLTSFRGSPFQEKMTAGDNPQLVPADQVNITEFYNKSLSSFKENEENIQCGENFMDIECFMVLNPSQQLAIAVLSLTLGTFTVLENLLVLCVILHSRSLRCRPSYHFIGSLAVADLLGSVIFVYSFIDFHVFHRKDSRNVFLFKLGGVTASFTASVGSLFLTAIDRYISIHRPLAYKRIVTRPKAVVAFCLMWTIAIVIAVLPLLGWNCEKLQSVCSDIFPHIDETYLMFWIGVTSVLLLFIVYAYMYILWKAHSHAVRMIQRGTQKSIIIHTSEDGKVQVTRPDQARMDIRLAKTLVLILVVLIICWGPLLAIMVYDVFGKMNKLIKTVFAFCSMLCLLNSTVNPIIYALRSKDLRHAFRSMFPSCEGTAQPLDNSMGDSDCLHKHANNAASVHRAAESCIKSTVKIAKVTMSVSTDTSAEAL
Chain of Cannabinoid receptor (Homo sapiens) (P34972 whole entry, looked up): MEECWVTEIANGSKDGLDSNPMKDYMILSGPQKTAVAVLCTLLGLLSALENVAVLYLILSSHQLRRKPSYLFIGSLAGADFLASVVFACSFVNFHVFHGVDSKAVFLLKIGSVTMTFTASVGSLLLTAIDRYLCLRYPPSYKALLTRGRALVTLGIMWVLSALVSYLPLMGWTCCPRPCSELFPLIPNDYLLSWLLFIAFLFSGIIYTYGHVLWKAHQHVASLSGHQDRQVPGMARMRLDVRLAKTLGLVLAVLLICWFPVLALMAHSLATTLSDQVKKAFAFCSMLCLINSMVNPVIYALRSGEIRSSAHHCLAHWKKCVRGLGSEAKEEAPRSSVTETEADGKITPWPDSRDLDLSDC
Chain of Cannabinoid receptor 1 (P20272 whole entry): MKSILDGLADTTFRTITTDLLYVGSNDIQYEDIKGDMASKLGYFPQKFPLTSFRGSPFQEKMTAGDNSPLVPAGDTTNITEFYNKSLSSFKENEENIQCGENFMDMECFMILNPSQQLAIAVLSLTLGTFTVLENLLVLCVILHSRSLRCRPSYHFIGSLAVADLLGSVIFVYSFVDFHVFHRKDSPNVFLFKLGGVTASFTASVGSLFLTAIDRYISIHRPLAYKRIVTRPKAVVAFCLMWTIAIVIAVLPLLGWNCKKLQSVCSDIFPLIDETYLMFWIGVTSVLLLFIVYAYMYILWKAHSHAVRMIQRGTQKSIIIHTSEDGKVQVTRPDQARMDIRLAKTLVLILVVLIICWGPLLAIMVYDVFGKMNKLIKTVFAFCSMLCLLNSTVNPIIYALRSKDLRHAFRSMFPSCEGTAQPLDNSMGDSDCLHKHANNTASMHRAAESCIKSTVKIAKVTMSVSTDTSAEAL

Row | Compound | EC50 (Mus musculus [1]) [nM] | Kd (Mus musculus [2]) [nM] | Temperature (Mus musculus [3]) [°C] | Ratio [4] | Ki (Cannabinoid receptor 1) [nM] | Temperature (Mus musculus [5]) [°C] | Temperature (Mus musculus [6]) [°C]
1 | CCCCCc1cc2c(c3c1CCCO3)C1C[C@H](O)CC[C@H]1C(C)(C)O2 (stereo partly drawn) | 8.35 | 1.67 |  |  |  |  | 
2 | CCCCCc1cc2c(c3c1CCCO3)C1C[C@@H](O)CC[C@H]1C(C)(C)O2 (stereo partly drawn) | 83.5 | 1.67 |  |  |  |  | 
3 | C=C1CC[C@@H]2C(C1)c1c(cc(CCCCC)c3c1OCCC3)OC2(C)C (stereo partly drawn) | 28.6 | 2.49 | -3.6 | 4.4 |  |  | 
4 | CCCCCc1cc2c(c3c1CCCO3)C1CC=CC[C@H]1C(C)(C)O2 (stereo partly drawn) | 16.5 | 2.97 |  | 2.8 | 364 | -1.2 | 
5 | CCCCCc1cc2c(c3c1CCCO3)C1CC(=O)CC[C@H]1C(C)(C)O2 (stereo partly drawn) | 7.23 | 1.72 |  | 3.9 | 90 |  | -2.9
